Measured values from ChEMBL document CHEMBL4321820, “Identification and Optimization of Mechanism-Based Fluoroallylamine Inhibitors of Lysyl Oxidase-like 2/3” (J Med Chem, 2019).

Columns and labels:
[1] = molecular target: T1, Amine oxidase [copper-containing] 3 (Homo sapiens, UniProt Q16853); assay: Substrate activity at recombinant human SSAO assessed as compound oxidation by measuring oxidative turnover at 30 uM measured for 40 mins by horseradish peroxidase-coupled amplex red reagent-based fluorometric assay relative to DMSO; format: ADME
T1 sequence (Q16853 whole entry): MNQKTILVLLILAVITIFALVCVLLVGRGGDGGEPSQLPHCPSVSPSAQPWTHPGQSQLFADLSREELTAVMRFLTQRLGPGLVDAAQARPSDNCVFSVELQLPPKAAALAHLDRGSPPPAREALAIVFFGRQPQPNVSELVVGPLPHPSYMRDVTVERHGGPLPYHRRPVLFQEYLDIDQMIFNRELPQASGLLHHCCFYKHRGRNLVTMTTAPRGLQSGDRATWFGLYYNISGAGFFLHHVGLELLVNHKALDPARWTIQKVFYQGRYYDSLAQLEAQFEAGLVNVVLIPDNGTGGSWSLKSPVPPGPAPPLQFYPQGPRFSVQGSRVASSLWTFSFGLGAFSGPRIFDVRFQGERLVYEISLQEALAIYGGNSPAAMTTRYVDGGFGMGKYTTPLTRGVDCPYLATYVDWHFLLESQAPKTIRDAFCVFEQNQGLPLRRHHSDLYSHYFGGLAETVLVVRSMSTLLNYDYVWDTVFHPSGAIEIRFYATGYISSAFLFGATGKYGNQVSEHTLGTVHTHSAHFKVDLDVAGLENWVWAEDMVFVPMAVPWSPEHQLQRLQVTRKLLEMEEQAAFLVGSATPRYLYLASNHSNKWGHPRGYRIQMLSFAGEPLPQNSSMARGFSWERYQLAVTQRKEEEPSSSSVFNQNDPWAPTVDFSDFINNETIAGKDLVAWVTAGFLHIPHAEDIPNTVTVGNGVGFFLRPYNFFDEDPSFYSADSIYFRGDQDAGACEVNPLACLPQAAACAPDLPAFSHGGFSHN
Summary of the method: (§1)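 Compound oxidation measured without substrate by peroxidase-coupled fluorometric read-out of resorufin formation over 40 min at 37 °C in HEPES buffer. Amplex Red 20 µM, HRP 4 U/ml, test compound at final 30 µM. Enzyme source was human recombinant SSAO or AOC4 from diluted dog serum. Benzylamine at 600 µM served as positive control. Signal is expressed relative to DMSO-only background, so a value near 1 means no turnover.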

[2] = molecular target: T2, Lysyl oxidase homolog 2 (Homo sapiens, UniProt Q9Y4K0); assay: Inhibition of recombinant human C-terminal His-tagged […] (1-774 residues) expressed in mouse myeloma cells using putrescine as substrate preincubated with enzyme for 30 mins followed by substrate addition and measured every 2.5 mins for 30 mins by Amplex-Red oxidation assay
T2 sequence (Q9Y4K0 whole entry): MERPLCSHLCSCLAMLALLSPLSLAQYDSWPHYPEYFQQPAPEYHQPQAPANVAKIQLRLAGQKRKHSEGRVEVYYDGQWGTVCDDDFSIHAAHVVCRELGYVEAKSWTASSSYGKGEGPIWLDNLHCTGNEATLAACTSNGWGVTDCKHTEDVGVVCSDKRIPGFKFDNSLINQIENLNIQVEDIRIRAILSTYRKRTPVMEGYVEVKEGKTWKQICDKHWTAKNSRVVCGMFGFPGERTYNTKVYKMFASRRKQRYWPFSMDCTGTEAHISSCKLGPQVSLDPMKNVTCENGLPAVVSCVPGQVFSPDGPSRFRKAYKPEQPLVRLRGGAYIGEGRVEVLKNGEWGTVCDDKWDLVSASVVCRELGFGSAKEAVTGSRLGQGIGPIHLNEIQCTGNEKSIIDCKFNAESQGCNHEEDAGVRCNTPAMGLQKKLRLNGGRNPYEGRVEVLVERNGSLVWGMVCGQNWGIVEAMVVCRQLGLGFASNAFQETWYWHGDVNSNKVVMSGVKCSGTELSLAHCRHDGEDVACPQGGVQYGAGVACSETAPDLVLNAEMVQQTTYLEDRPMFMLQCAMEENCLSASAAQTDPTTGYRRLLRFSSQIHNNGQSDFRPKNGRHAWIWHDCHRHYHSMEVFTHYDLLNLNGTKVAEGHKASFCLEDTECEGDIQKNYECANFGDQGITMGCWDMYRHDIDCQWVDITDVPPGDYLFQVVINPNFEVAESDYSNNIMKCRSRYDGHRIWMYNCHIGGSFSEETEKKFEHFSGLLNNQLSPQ
Summary of the method: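 LOXL2 enzyme preincubated with compound for 30 min at 37 °C, then Amplex Red (120 µM) / HRP (1.5 U/mL) mix containing 5 mM putrescine added. Buffer: 1.2 M urea, 50 mM sodium borate, pH 8.2. H2O2 fluorescence (ex 565/em 590) read every 2.5 min for 30 min at 37 °C; BAPN 100 µM as positive control; n≥2.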

[3] = Substrate activity at AOC4 in dog serum assessed as compound oxidation by measuring oxidative turnover at 30 uM measured for 40 mins by horseradish peroxidase-coupled amplex red reagent-based fluorometric assay relative to DMSO; format: ADME, cell-free, Canis lupus familiaris; summary of the method: as §1
[4] = molecular target: T3, Protein-lysine 6-oxidase (Bos taurus, UniProt P33072); assay: Inhibition of LOX in bovine aorta using putrescine as substrate preincubated with enzyme for 30 mins followed by substrate addition and measured every 2.5 mins for 30 mins by Amplex-Red oxidation assay; format: tissue-based
T3 sequence (P33072 whole entry): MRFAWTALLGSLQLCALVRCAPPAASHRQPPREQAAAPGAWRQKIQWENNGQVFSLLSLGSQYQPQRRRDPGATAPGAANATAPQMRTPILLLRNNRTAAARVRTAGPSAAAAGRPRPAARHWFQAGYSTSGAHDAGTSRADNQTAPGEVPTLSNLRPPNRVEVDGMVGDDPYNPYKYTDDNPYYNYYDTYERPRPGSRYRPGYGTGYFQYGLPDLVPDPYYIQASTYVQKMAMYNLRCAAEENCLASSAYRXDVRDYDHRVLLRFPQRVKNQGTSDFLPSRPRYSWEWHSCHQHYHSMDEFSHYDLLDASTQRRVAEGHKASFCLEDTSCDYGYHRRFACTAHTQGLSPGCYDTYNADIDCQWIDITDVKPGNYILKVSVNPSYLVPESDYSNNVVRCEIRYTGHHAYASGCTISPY
Summary of the method: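 LOX extracted from calf aorta after PBS washing with 4 M urea/50 mM borate pH 8.2, concentrated on 10 kDa filters into 1.2 M urea/borate with protease inhibitors. Preincubated 30 min at 37 °C with compound, then Amplex Red/HRP with 10 mM putrescine; fluorescence read every 2.5 min for 30 min.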

Cc1c(-c2cccc(S(=O)(=O)N(C)C)c2)c2ccccc2n1C/C(F)=C/CN.Cl
fold change (FC) [1]: 1.4 | IC50 ([2]; read-out: pIC50 (converted)): 100 nM | fold change (FC) [3]: > 4 | IC50 ([4]; read-out: pIC50 (converted)): 2000 nM

CCOC(=O)c1ccc2c(c1)c(-c1cccc(S(=O)(=O)N(C)C)c1)c(C)n2C/C(F)=C/CN.Cl
fold change (FC) [1]: 2.4 | IC50 ([2]; read-out: pIC50 (converted)): 79.4 nM | fold change (FC) [3]: 1 | IC50 ([4]; read-out: pIC50 (converted)): 6310 nM

Cc1c(-c2cccc(S(=O)(=O)N(C)C)c2)c2cc(C(=O)O)ccc2n1C/C(F)=C/CN.Cl
fold change (FC) [1]: 1 | IC50 ([2]; read-out: IC50): 5 nM | fold change (FC) [3]: 1 | IC50 ([4]; read-out: IC50): 1780 nM
